# Reference: ChEMBL document CHEMBL4406804, “Discovery of a Potent Steroidal Glucocorticoid Receptor Antagonist with Enhanced Selectivity against the Progesterone and Androgen Receptors (OP-3633)” (J Med Chem, 2019)
# What was measured:
# Glucocorticoid receptor = target: T1, Glucocorticoid receptor (Homo sapiens, UniProt P04150); assay: Displacement of fluormone tracer from full length human recombinant glucocorticoid receptor expressed in baculovirus expression system incubated for 2 hrs by competitive fluorescence polarization binding assay
# T1 sequence (P04150 whole entry): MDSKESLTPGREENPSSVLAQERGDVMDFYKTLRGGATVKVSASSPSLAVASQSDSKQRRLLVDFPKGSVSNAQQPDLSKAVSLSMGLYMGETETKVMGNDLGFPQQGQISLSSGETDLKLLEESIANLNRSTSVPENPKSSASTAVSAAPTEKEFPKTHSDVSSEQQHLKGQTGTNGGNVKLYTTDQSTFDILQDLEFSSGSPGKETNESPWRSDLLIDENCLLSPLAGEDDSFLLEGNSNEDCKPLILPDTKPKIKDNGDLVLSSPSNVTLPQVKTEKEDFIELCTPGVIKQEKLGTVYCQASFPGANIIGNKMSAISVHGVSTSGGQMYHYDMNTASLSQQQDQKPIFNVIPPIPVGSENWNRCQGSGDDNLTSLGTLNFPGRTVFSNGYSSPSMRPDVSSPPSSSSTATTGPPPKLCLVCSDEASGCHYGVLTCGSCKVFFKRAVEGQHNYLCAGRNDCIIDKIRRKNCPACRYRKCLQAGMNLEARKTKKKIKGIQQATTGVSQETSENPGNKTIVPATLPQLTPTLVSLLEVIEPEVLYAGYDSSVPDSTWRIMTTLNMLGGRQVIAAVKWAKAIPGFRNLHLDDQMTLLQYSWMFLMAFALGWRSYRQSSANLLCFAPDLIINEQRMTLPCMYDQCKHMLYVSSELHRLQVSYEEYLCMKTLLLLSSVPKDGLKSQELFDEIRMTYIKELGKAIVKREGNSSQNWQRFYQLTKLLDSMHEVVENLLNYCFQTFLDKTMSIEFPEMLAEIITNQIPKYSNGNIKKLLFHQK
# Progesterone receptor = target: T2, Progesterone receptor (Homo sapiens, UniProt P06401); assay: Antagonist activity at human progesterone receptor expressed in CHO-K1 cells harboring firefly luciferase gene after 20 hrs by One-Glo luciferase reporter gene assay; type: cell-based
# T2 sequence (P06401 whole entry): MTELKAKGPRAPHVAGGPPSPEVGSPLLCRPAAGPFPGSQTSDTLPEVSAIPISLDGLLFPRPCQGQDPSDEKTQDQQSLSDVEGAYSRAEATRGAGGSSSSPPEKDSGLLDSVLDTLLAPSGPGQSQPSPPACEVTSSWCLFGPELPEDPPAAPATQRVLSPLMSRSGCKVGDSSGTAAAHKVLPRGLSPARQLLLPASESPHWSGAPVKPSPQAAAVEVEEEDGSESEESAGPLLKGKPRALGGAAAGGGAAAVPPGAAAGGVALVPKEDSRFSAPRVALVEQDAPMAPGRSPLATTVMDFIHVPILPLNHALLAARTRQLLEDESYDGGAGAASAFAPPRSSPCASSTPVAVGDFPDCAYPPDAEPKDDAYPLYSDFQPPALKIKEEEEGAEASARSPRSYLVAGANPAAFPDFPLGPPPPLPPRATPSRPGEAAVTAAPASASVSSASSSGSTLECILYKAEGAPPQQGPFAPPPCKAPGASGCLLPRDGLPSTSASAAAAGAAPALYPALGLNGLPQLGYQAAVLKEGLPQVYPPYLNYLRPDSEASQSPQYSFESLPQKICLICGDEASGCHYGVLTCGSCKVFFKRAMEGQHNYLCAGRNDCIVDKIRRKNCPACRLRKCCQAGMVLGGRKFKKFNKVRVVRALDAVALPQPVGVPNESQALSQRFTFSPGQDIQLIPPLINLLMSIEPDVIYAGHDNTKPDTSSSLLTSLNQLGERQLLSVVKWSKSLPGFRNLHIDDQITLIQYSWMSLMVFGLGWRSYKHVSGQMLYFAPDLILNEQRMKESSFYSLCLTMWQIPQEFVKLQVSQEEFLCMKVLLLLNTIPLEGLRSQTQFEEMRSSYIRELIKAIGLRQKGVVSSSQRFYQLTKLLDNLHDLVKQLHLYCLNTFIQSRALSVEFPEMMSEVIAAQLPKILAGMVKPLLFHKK
# Outline: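 Cell-based luciferase reporter assays for GR, AR and PR, run in agonist and antagonist modes. Potency and Emax are averages of at least two determinations, reported with SD.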
# [1] = Clearance in rat at 0.5 mg/kg, iv; type: ADME, organism-based; conditions: in vivo
# Outline: (§1)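 Rat PK study. The iv dose of 0.5 mg/kg was given in 10% DMSO, 70% PEG 400 and 20% water. The oral dose of 5 mg/kg was given in 5% DMSO / 95% of 0.2% Tween 80 in 0.25% CMC, adjusted to pH 4 for one compound. Read-outs were CL, Vss, iv t1/2, F, Cmax and AUC.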
# [2] = AUC in rat at 5 mg/kg, po; type: ADME, organism-based; conditions: in vivo; outline: as §1
# Mus musculus = assay: Unbound plasma concentration in hsd:athymic Nude-Foxn1nu mouse xenografted with human HCC1806 cells at 150 mg/kg, po administered as single dose via gavage and measured after 1 to 6 hrs […]; type: ADME, organism-based; conditions: in vivo
# Outline: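 Mice bearing HCC1806 xenografts received a bolus oral dose of cortisol at 5 mg/kg to activate GR, plus a single oral gavage dose of the test agent at 150 mg/kg. An unbound plasma concentration-time profile was taken up to 6 h, with n = 3 mice per group.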
# [3] = Toxicity in female rat assessed as effect on body weight at 250 mg/kg/day, po administered once daily via gavage for 14 days; type: organism-based; conditions: in vivo, 336 h
# [4] = Oral bioavailability in dog at 5 mg/kg; type: ADME, organism-based, Canis lupus familiaris; conditions: in vivo
# [5] = Half-life in dog at 0.5 mg/kg, iv; type: ADME, organism-based, Canis lupus familiaris; conditions: in vivo
# [6] = Half-life in rat at 0.5 mg/kg, iv; type: ADME, organism-based; conditions: in vivo; outline: as §1
structure (smiles),measurement,setting,value
CC#C[C@]1(O)CC[C@H]2[C@@H]3CCC4=CC(=O)CC[C@]4(C)[C@H]3[C@@H](c3ccc(N(C)C)cc3)C[C@@]21C,IC50,Glucocorticoid receptor,8.5 nM
same,IC50,Progesterone receptor,1140 nM
same,clearance,[1],51.7 mL/min/kg
same,AUC,[2],1020 ng·h/mL
same,Cp(f),Mus musculus,400 nM
same,Activity,[3],Non-Toxic
same,bioavailability,[4],67.6%
same,half-life,[5],16.2 h
same,half-life,[6],1.8 h
